# Tests used:
# Format in all cases: functional
# [1] = Growth inhibition of human OVCAR8 cells at 10 uM after 48 hrs by sulforhodamine B assay; conditions: OVCAR-8, 48 h, read-out: GI
# Summary of the method: (§1)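 Run at NCI on the 60-line panel. Cells grown in RPMI 1640 with 5% FBS and 2 mM L-glutamine, plated at 5000–40,000 cells/well by doubling time, and held 24 h at 37 °C before dosing. Drug (DMSO stock) given at a single final 10 µM in triplicate wells for 48 h. Adherent cells fixed with cold TCA (10% final), suspension cells with 16% TCA. SRB stain read at 515 nm. Percent growth from Tz, C and Ti.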
# [2] = Growth inhibition of human SKOV3 cells at 10 uM after 48 hrs by sulforhodamine B assay; conditions: SK-OV-3, 48 h, read-out: GI; summary of the method: as §1
# KM12 = test: Growth inhibition of human KM12 cells at 10 uM after 48 hrs by sulforhodamine B assay; conditions: KM12, 48 h, read-out: GI; summary of the method: as §1
# [3] = Growth inhibition of human BT549 cells at 10 uM after 48 hrs by sulforhodamine B assay; conditions: BT-549, 48 h, read-out: GI; summary of the method: as §1
# [4] = Growth inhibition of human OVCAR5 cells at 10 uM after 48 hrs by sulforhodamine B assay; conditions: OVCAR-5, 48 h, read-out: GI; summary of the method: as §1
# K562 = test: Growth inhibition of human K562 cells at 10 uM after 48 hrs by sulforhodamine B assay; conditions: K562, 48 h, read-out: GI; summary of the method: as §1
# SR = test: Growth inhibition of human SR cells at 10 uM after 48 hrs by sulforhodamine B assay; conditions: read-out: GI
# Summary of the method: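 NCI-60 screen. Cells were grown in RPMI 1640 with 5% FBS and 2 mM L-glutamine, plated at 5000–40,000 cells/well and held 24 h at 37 °C, 5% CO2. Single 10 µM final dose from DMSO stock, triplicate wells, 48 h. Settled cells were fixed with 80% TCA (16% final) and stained with 0.4% SRB. Dye was solubilized in 10 mM Tris and read at 515 nm. Growth was calculated against time-zero and untreated wells.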
# ACHN = test: Growth inhibition of human ACHN cells at 10 uM after 48 hrs by sulforhodamine B assay; conditions: read-out: GI; summary of the method: as §1
# [5] = Growth inhibition of human SF295 cells at 10 uM after 48 hrs by sulforhodamine B assay; conditions: SF-295, 48 h, read-out: GI; summary of the method: as §1
# MDA-MB-468 = test: Growth inhibition of human MDA-MB-468 cells at 10 uM after 48 hrs by sulforhodamine B assay; conditions: MDA-MB-468, 48 h, read-out: GI; summary of the method: as §1
# M14 = test: Growth inhibition of human M14 cells at 10 uM after 48 hrs by sulforhodamine B assay; conditions: M14, 48 h, read-out: GI; summary of the method: as §1
# [6] = Growth inhibition of human RPMI8226 cells at 10 uM after 48 hrs by sulforhodamine B assay; conditions: RPMI-8226, 48 h, read-out: GI; summary of the method: as §1
# [7] = Growth inhibition of human SNB19 cells at 10 uM after 48 hrs by sulforhodamine B assay; conditions: SNB-19, 48 h, read-out: GI; summary of the method: as §1
# [8] = Growth inhibition of human RXF393 cells at 10 uM after 48 hrs by sulforhodamine B assay; conditions: RXF 393, 48 h, read-out: GI; summary of the method: as §1
# [9] = Growth inhibition of human HCC2998 cells at 10 uM after 48 hrs by sulforhodamine B assay; conditions: HCC 2998, 48 h, read-out: GI; summary of the method: as §1
# [10] = Growth inhibition of human OVCAR4 cells at 10 uM after 48 hrs by sulforhodamine B assay; conditions: OVCAR-4, 48 h, read-out: GI; summary of the method: as §1
# [11] = Growth inhibition of human SW620 cells at 10 uM after 48 hrs by sulforhodamine B assay; conditions: SW-620, 48 h, read-out: GI
# Summary of the method: (§2)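 NCI-60 panel, adherent cells grown in RPMI 1640 with 5% FBS and 2 mM L-glutamine, plated at 5000–40,000 cells/well and preincubated 24 h at 37 °C, 5% CO2. 10 µM final compound from DMSO stock, triplicate wells, 48 h. Fixed with cold TCA (10% final, 60 min, 4 °C) and stained with 0.4% SRB. Absorbance read at 515 nm; growth calculated against time-zero and control wells.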
# [12] = Growth inhibition of human SF268 cells at 10 uM after 48 hrs by sulforhodamine B assay; conditions: SF-268, 48 h, read-out: GI; summary of the method: as §1
# A549 = test: Growth inhibition of human A549 cells at 10 uM after 48 hrs by sulforhodamine B assay; conditions: A549, 48 h, read-out: GI; summary of the method: as §1
# [13] = Growth inhibition of human UO31 cells at 10 uM after 48 hrs by sulforhodamine B assay; conditions: UO-31, 48 h, read-out: GI; summary of the method: as §2
# [14] = Growth inhibition of human LOXIMVI cells at 10 uM after 48 hrs by sulforhodamine B assay; conditions: LOX IMVI, read-out: GI; summary of the method: as §1
# [15] = Growth inhibition of human PC3 cells at 10 uM after 48 hrs by sulforhodamine B assay; conditions: PC-3, 48 h, read-out: GI; summary of the method: as §1
# [16] = Growth inhibition of human HCT15 cells at 10 uM after 48 hrs by sulforhodamine B assay; conditions: HCT-15, 48 h, read-out: GI; summary of the method: as §1
# CCRF-CEM = test: Growth inhibition of human CCRF-CEM cells at 10 uM after 48 hrs by sulforhodamine B assay; conditions: read-out: GI; summary of the method: as §1
# HT-29 = test: Growth inhibition of human HT-29 cells at 10 uM after 48 hrs by sulforhodamine B assay; conditions: HT-29, 48 h, read-out: GI; summary of the method: as §1
# [17] = Growth inhibition of human COLO205 cells at 10 uM after 48 hrs by sulforhodamine B assay; conditions: COLO 205, 48 h, read-out: GI; summary of the method: as §1
# NCI-H460 = test: Growth inhibition of human NCI-H460 cells at 10 uM after 48 hrs by sulforhodamine B assay; conditions: NCI-H460, 48 h, read-out: GI; summary of the method: as §1
# Malme-3M = test: Growth inhibition of human MALME-3M cells at 10 uM after 48 hrs by sulforhodamine B assay; conditions: read-out: GI; summary of the method: as §1
# SK-MEL-5 = test: Growth inhibition of human SK-MEL-5 cells at 10 uM after 48 hrs by sulforhodamine B assay; conditions: SK-MEL-5, 48 h, read-out: GI; summary of the method: as §1
# [18] = Growth inhibition of human HOP92 cells at 10 uM after 48 hrs by sulforhodamine B assay; conditions: HOP-92, 48 h, read-out: GI; summary of the method: as §1
# SN12C = test: Growth inhibition of human SN12C cells at 10 uM after 48 hrs by sulforhodamine B assay; conditions: read-out: GI; summary of the method: as §1
# SK-MEL-28 = test: Growth inhibition of human SK-MEL-28 cells at 10 uM after 48 hrs by sulforhodamine B assay; conditions: SK-MEL-28, 48 h, read-out: GI; summary of the method: as §1
# [19] = Growth inhibition of human HCT116 cells at 10 uM after 48 hrs by sulforhodamine B assay; conditions: HCT-116, 48 h, read-out: GI; summary of the method: as §1
# MCF7 = test: Growth inhibition of human MCF7 cells at 10 uM after 48 hrs by sulforhodamine B assay; conditions: MCF7, 48 h, read-out: GI; summary of the method: as §1
structure (smiles),measurement,setting,value
COc1ccc(Cc2nnc(Nc3ccc(Cl)c(C(F)(F)F)c3)c3ccccc23)cc1,inhibition of growth at 10 µM,[1],40%
same,inhibition of growth at 10 µM,[2],< 30%
same,inhibition of growth at 10 µM,KM12,52%
same,inhibition of growth at 10 µM,[3],< 30%
same,inhibition of growth at 10 µM,[4],33%
same,inhibition of growth at 10 µM,K562,60%
same,inhibition of growth at 10 µM,SR,43%
same,inhibition of growth at 10 µM,ACHN,45%
same,inhibition of growth at 10 µM,[5],49%
same,inhibition of growth at 10 µM,MDA-MB-468,54%
same,inhibition of growth at 10 µM,M14,48%
same,inhibition of growth at 10 µM,[6],94%
same,inhibition of growth at 10 µM,[7],43%
same,inhibition of growth at 10 µM,[8],33%
same,inhibition of growth at 10 µM,[9],42%
same,inhibition of growth at 10 µM,[10],45%
same,inhibition of growth at 10 µM,[11],< 30%
same,inhibition of growth at 10 µM,[12],< 30%
same,inhibition of growth at 10 µM,A549,62%
same,inhibition of growth at 10 µM,[13],63%
same,inhibition of growth at 10 µM,[14],< 30%
same,inhibition of growth at 10 µM,[15],61%
same,inhibition of growth at 10 µM,[16],58%
same,inhibition of growth at 10 µM,CCRF-CEM,52%
same,inhibition of growth at 10 µM,HT-29,48%
same,inhibition of growth at 10 µM,[17],< 30%
same,inhibition of growth at 10 µM,NCI-H460,74%
same,inhibition of growth at 10 µM,Malme-3M,< 30%
same,inhibition of growth at 10 µM,SK-MEL-5,< 30%
same,inhibition of growth at 10 µM,[18],58%
same,inhibition of growth at 10 µM,SN12C,46%
same,inhibition of growth at 10 µM,SK-MEL-28,< 30%
same,inhibition of growth at 10 µM,[19],73%
same,inhibition of growth at 10 µM,MCF7,48%
COc1ccc(Cc2nnc(Nc3ccc(Cl)cc3)c3ccccc23)cc1,inhibition of growth at 10 µM,[1],35%
same,inhibition of growth at 10 µM,[2],< 30%
same,inhibition of growth at 10 µM,KM12,30%
same,inhibition of growth at 10 µM,[3],< 30%
same,inhibition of growth at 10 µM,[4],< 30%
same,inhibition of growth at 10 µM,K562,48%
same,inhibition of growth at 10 µM,SR,54%
same,inhibition of growth at 10 µM,ACHN,47%
same,inhibition of growth at 10 µM,[5],50%
same,inhibition of growth at 10 µM,MDA-MB-468,42%
same,inhibition of growth at 10 µM,M14,47%
same,inhibition of growth at 10 µM,[6],69%
same,inhibition of growth at 10 µM,[7],38%
same,inhibition of growth at 10 µM,[8],32%
same,inhibition of growth at 10 µM,[9],< 30%
same,inhibition of growth at 10 µM,[10],33%
same,inhibition of growth at 10 µM,[11],< 30%
same,inhibition of growth at 10 µM,[12],< 30%
same,inhibition of growth at 10 µM,A549,40%
same,inhibition of growth at 10 µM,[13],68%
same,inhibition of growth at 10 µM,[14],58%
same,inhibition of growth at 10 µM,[15],51%
same,inhibition of growth at 10 µM,[16],33%
same,inhibition of growth at 10 µM,CCRF-CEM,46%
same,inhibition of growth at 10 µM,HT-29,50%
same,inhibition of growth at 10 µM,[17],< 30%
same,inhibition of growth at 10 µM,NCI-H460,45%
same,inhibition of growth at 10 µM,Malme-3M,< 30%
same,inhibition of growth at 10 µM,SK-MEL-5,35%
same,inhibition of growth at 10 µM,[18],76%
same,inhibition of growth at 10 µM,SN12C,50%
same,inhibition of growth at 10 µM,SK-MEL-28,< 30%
same,inhibition of growth at 10 µM,[19],66%
same,inhibition of growth at 10 µM,MCF7,36%
